{
  "source": "ChEMBL document CHEMBL1144306",
  "about": "“1-Hydroxyalkyl-3-phenylthioureas as novel HDL-elevating agents” (2005)",
  "assay_type_in_all_cases": "functional",
  "key": {"Rattus norvegicus [1]": {"system": "Rattus norvegicus", "assay": "Effect on level of total cholesterol (relative to untreated control) in cholesterol fed-male rats at 62 mg/kg/day", "how_it_was_run": "(§1)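 Male Sprague–Dawley rats (groups of six) fed a cholic acid- and cholesterol-supplemented diet; compound mixed into the diet, given ad libitum for eight days. Lipoproteins were separated by ultracentrifugation, and cholesterol was measured by an enzymatic colorimetric method. Results are % change versus untreated controls, with significance at p < 0.05.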"}, "Rattus norvegicus [2]": {"system": "Rattus norvegicus", "assay": "Effect on level of triglyceride in (relative to untreated control) in cholesterol fed-male rats at 62 mg/kg/day", "how_it_was_run": "(§2)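 Serum triglycerides were measured in groups of six male Sprague–Dawley rats on a cholic acid/cholesterol-supplemented diet. Compound was dosed in the diet, ad libitum, for eight days. Results are % change relative to untreated controls, with significance at p < 0.05.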"}, "Rattus norvegicus [3]": {"system": "Rattus norvegicus", "assay": "Effect on level of high density lipoprotein cholesterol (relative to untreated control) in cholesterol fed-male rats at 62 mg/kg/day", "how_it_was_run": "as §1"}, "Rattus norvegicus [4]": {"system": "Rattus norvegicus", "assay": "Effect on level of apolipoprotein (Apo) AI (relative to untreated control) in cholesterol fed-male rats at 62 mg/kg/day", "how_it_was_run": "(§3)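 Six male Sprague–Dawley rats per group, fed a cholic acid/cholesterol-supplemented diet, received compound in the diet ad libitum for eight days. Serum Apo A–I was measured by SDS-PAGE or by rat competition ELISA and reported as % change versus untreated controls (p < 0.05). Gemfibrozil was the internal positive control in each study.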"}, "Rattus norvegicus [5]": {"system": "Rattus norvegicus", "assay": "Effect on change in body weight gain (relative to untreated control) in cholesterol fed-male rats at 62 mg/kg/day", "how_it_was_run": "(§4)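 Male Sprague–Dawley rats, six per group, on a cholic acid- and cholesterol-supplemented diet. Compounds were mixed into the diet and given ad libitum for eight days. Change in body weight gain is expressed as a percentage of untreated controls. Significance was set at p < 0.05 versus untreated controls.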"}, "Rattus norvegicus [6]": {"system": "Rattus norvegicus", "assay": "Effect on level of high density lipoprotein cholesterol (relative to untreated control) in cholesterol fed-male rats at 76 mg/kg/day", "how_it_was_run": "as §1"}, "Rattus norvegicus [7]": {"system": "Rattus norvegicus", "assay": "Effect on level of apolipoprotein (Apo) AI (relative to untreated control) in cholesterol fed-male rats at 76 mg/kg/day", "how_it_was_run": "as §3"}, "Rattus norvegicus [8]": {"system": "Rattus norvegicus", "assay": "Effect on level of total cholesterol (relative to untreated control) in cholesterol fed-male rats at 76 mg/kg/day", "how_it_was_run": "as §1"}, "Rattus norvegicus [9]": {"system": "Rattus norvegicus", "assay": "Effect on change in body weight gain (relative to untreated control) in cholesterol fed-male rats at 76 mg/kg/day", "how_it_was_run": "as §4"}, "Rattus norvegicus [10]": {"system": "Rattus norvegicus", "assay": "Effect on level of triglyceride in (relative to untreated control) in cholesterol fed-male rats at 76 mg/kg/day", "how_it_was_run": "as §2"}, "Rattus norvegicus [11]": {"system": "Rattus norvegicus", "assay": "Effect on level of high density lipoprotein cholesterol (relative to untreated control) in cholesterol fed-male rats at 38 mg/kg/day", "how_it_was_run": "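Cholic acid/cholesterol-fed male Sprague–Dawley rats (n = 6 per group) were dosed via diet ad libitum for eight days. Lipoproteins were separated by ultracentrifugation and HDL cholesterol was quantified by an enzymatic colorimetric method. Values are % change relative to untreated controls, with significance at p < 0.05. Gemfibrozil was the internal positive control.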"}, "Rattus norvegicus [12]": {"system": "Rattus norvegicus", "assay": "Effect on level of apolipoprotein (Apo) AI (relative to untreated control) in cholesterol fed-male rats at 38 mg/kg/day", "how_it_was_run": "as §3"}, "Rattus norvegicus [13]": {"system": "Rattus norvegicus", "assay": "Effect on level of triglyceride in (relative to untreated control) in cholesterol fed-male rats at 38 mg/kg/day", "how_it_was_run": "as §2"}, "Rattus norvegicus [14]": {"system": "Rattus norvegicus", "assay": "Effect on change in body weight gain (relative to untreated control) in cholesterol fed-male rats at 38 mg/kg/day", "how_it_was_run": "as §4"}, "Rattus norvegicus [15]": {"system": "Rattus norvegicus", "assay": "Effect on level of total cholesterol (relative to untreated control) in cholesterol fed-male rats at 38 mg/kg/day", "how_it_was_run": "as §1"}, "Rattus norvegicus [16]": {"system": "Rattus norvegicus", "assay": "Effect on level of high density lipoprotein cholesterol (relative to untreated control) in cholesterol fed-male rats at 78 mg/kg/day", "how_it_was_run": "as §1"}, "Rattus norvegicus [17]": {"system": "Rattus norvegicus", "assay": "Effect on level of triglyceride in (relative to untreated control) in cholesterol fed-male rats at 78 mg/kg/day", "how_it_was_run": "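Compound given in diet ad libitum for eight days to groups of six male Sprague–Dawley rats on a cholic acid and cholesterol-supplemented diet. Serum triglycerides expressed as % change relative to untreated controls, with significance at p < 0.05. Gemfibrozil served as internal positive control within each study.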"}, "Rattus norvegicus [18]": {"system": "Rattus norvegicus", "assay": "Effect on level of total cholesterol (relative to untreated control) in cholesterol fed-male rats at 78 mg/kg/day", "how_it_was_run": "as §1"}, "Rattus norvegicus [19]": {"system": "Rattus norvegicus", "assay": "Effect on change in body weight gain (relative to untreated control) in cholesterol fed-male rats at 78 mg/kg/day", "how_it_was_run": "as §4"}, "Rattus norvegicus [20]": {"system": "Rattus norvegicus", "assay": "Effect on level of apolipoprotein (Apo) AI (relative to untreated control) in cholesterol fed-male rats at 78 mg/kg/day", "how_it_was_run": "as §3"}},
  "data": [
    {"smiles": "Cc1ccc(Cl)cc1N/C(S)=N/C[C@@H](C)O", "values": [
      {"measurement": "Activity", "setting": "Rattus norvegicus [1]", "result": -1, "unit": "%"},
      {"measurement": "Activity", "setting": "Rattus norvegicus [2]", "result": -68, "unit": "%"},
      {"measurement": "Activity", "setting": "Rattus norvegicus [3]", "result": 60, "unit": "%"},
      {"measurement": "Activity", "setting": "Rattus norvegicus [4]", "result": 25, "unit": "%"},
      {"measurement": "Activity", "setting": "Rattus norvegicus [5]", "result": -69, "unit": "%"}
    ]},
    {"smiles": "Cc1ccc(Cl)cc1N/C(S)=N/[C@@H](C)CO", "values": [
      {"measurement": "Activity", "setting": "Rattus norvegicus [6]", "result": 32, "unit": "%"},
      {"measurement": "Activity", "setting": "Rattus norvegicus [7]", "result": 20, "unit": "%"},
      {"measurement": "Activity", "setting": "Rattus norvegicus [8]", "result": 48, "unit": "%"},
      {"measurement": "Activity", "setting": "Rattus norvegicus [9]", "result": 10, "unit": "%"},
      {"measurement": "Activity", "setting": "Rattus norvegicus [10]", "result": 1, "unit": "%"}
    ]},
    {"smiles": "Cc1ccc(Cl)cc1/N=C(\\S)NCC(=O)O", "values": [
      {"measurement": "Activity", "setting": "Rattus norvegicus [11]", "result": 8, "unit": "%"},
      {"measurement": "Activity", "setting": "Rattus norvegicus [12]", "result": 14, "unit": "%"},
      {"measurement": "Activity", "setting": "Rattus norvegicus [13]", "result": 4, "unit": "%"},
      {"measurement": "Activity", "setting": "Rattus norvegicus [14]", "result": 10, "unit": "%"},
      {"measurement": "Activity", "setting": "Rattus norvegicus [15]", "result": 24, "unit": "%"}
    ]},
    {"smiles": "Cc1ccc(Cl)cc1/N=C(\\S)N1CCC(O)C1", "note": "(stereo not given)", "values": [
      {"measurement": "Activity", "setting": "Rattus norvegicus [16]", "result": 9, "unit": "%"},
      {"measurement": "Activity", "setting": "Rattus norvegicus [17]", "result": -24, "unit": "%"},
      {"measurement": "Activity", "setting": "Rattus norvegicus [18]", "result": -5, "unit": "%"},
      {"measurement": "Activity", "setting": "Rattus norvegicus [19]", "result": 2, "unit": "%"},
      {"measurement": "Activity", "setting": "Rattus norvegicus [20]", "result": 4, "unit": "%"}
    ]}
  ]
}
